Ecoli WT expand – growth inhibitors of wild-type E. coli, primary screen, strain BW25113, expanded library, OD600; 98,000 compounds, 0.15% hits; AID 710, 2007; OD600 absorbance; growth inhibition, % at 100 µM;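 active = growth inhibition above about 50% at one test dose, limit read from the data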;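 also: growth measured after 20 h incubation at 37 °C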
PostGolgi yeast – phenotypic screen on post-Golgi transport, primary screen; AID 739, 2007; inhibition, % at 10 µM; post-Golgi transport phenotypic cell assay; 98,000 compounds, 0.9% hits;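 also: yeast cells grown in 1536-well plates; yeast grown about 18 h at 30C before absorbance read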
Ecoli tolC – growth inhibitors of E. coli tolC mutant, primary screen, strain BW25113 ΔtolC::kan, 384-well; OD615; growth inhibition, % at 10 µM (by protocol); 65,000 compounds, 2.2% hits; AID 573, 2007;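 active = growth inhibition at or above a cutoff equal to the mean over every tested compound plus 3 SD, cut at about 60% in these data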;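 also: growth measured after 20 h incubation at 37 °C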
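Doses: one dose of 10 µM final / Material: E. coli BW25113 ΔtolC::kan, tolC deletion mutant strain / Buffer or medium: LB with kanamycin 50 µg/mL / Evaluation: percent growth inhibition / Detection: optical density read at 615 nm / Incubation: 37 °C, 20 h exposure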
PostGolgi ctrl – growth inhibition of yeast control strain, primary screen, counter-screen for post-Golgi transport modulator project | efflux-deficient yeast background strain, growth absorbance A615, 16 h | inhibition, % at 10 µM | 98,000 compounds, 5% hits | AID 738, 2007
Large screens that a line does not name were inactive. The list is not random: actives were taken first. Their share in the collection is about 6.3%. Rule as the data show it, unless noted: active = inhibition above about 30%; inactive = the rest.

Cc1cc(N2C3CCC2CC(O)(c2ccc(F)cc2)C3)nc(-c2ccccc2)n1 (stereo unspecified)	Ecoli tolC 100.0
CC(C)C(C)NC(=O)COc1ccc(-c2ccccc2)cc1 (stereo unspecified)	PostGolgi yeast 32 (no result: Ecoli tolC)
OC(COc1ccc(Cl)c2ccccc12)CN1CCN(c2ccccn2)CC1 (stereo unspecified)	Ecoli tolC 100.0, PostGolgi ctrl 34.3
Cc1cc(C(=O)CSc2nc3ccccc3o2)c(C)n1C1CC1	Ecoli tolC 76
O=C(NC(C(=O)c1ccccc1)n1ccc(=O)[nH]c1=O)c1ccccc1 (stereo unspecified)	PostGolgi ctrl 30
CCOc1ccccc1N1CCN(C(=O)Nc2ccc(F)c(Cl)c2)CC1	Ecoli tolC 96.0
O=C(CN(C(=O)c1ccccc1Cl)C1CCCCC1)Nc1ccc(Cl)c([N+](=O)[O-])c1	PostGolgi ctrl 36 (no result: Ecoli tolC)
CC(C)(C)S(=O)(=O)c1cnc2c(-c3ccc(F)cc3)cnn2c1N	none (no result: Ecoli tolC)
Cc1ccc(-c2nc(CS(=O)CC(=O)NCCC(C)C)c(C)o2)cc1 (stereo unspecified)	none
Cc1cc(NCCCCO)n2c(nc3ccccc32)c1C#N	none
Cc1cccc(C(C)(C)C)c1OCCn1ccnc1	Ecoli tolC 92
Cc1ccc(C2C(C(=O)c3sc(-c4ccccc4)nc3C)=C(O)C(=O)N2CCN(C)C)o1 (stereo unspecified)	none (no result: Ecoli WT expand, PostGolgi yeast, PostGolgi ctrl)
COc1ccc(/C=N/NC(=O)c2ccn[nH]2)cc1COc1ccc(Cl)cc1Cl	PostGolgi ctrl 62 (no result: Ecoli tolC)
CCOc1cc(S(=O)(=O)NC2CCCCCC2)ccc1F	PostGolgi ctrl 40.0
COc1ccc(C(=O)NC(C)c2nnc(SCc3ccc(Cl)c(Cl)c3)n2C)cc1 (stereo unspecified)	PostGolgi yeast 33 (no result: Ecoli tolC)
Fc1ccccc1Cc1nnc2n1N=C(c1ccc(Cl)cc1)CS2	none (no result: Ecoli tolC)
CCc1ccc(NC(=O)c2ccc3ncsc3c2)cc1	PostGolgi ctrl 71.1 (no result: Ecoli tolC)
CCOc1ccccc1N1CCN(C(=O)c2cc(C)oc2C)CC1	none
COc1ccc(C(=O)Nc2c(N)nc(SCC(=O)N3CCCCCC3)[nH]c2=O)cc1OC	none
CCCCN1C2=C(C(=O)CCC2)C(c2ccc(Cl)c(Cl)c2)C2=C1c1ccccc1C2=O (stereo unspecified)	none (no result: Ecoli tolC)
CCCN1C(=O)/C(=C/c2ccc(C)o2)SC1=Nc1ccc(OC)cc1	none (no result: Ecoli tolC)
CC(C)(C)N=Cc1cc(-c2ccccc2)sc1O	none (no result: Ecoli tolC)
O=C(NCc1ccccc1)c1ccc(CN2CCOCC2)cc1	none
Cc1ccc(S(=O)(=O)N2CCN(C(=O)CCC(=O)OCC(=O)Nc3cccc(C#N)c3)CC2)cc1	PostGolgi ctrl 32
O=C(NCCc1ccccc1)C1CCN(c2nc3ccccc3o2)CC1	none
O=C(c1ccc(N2C(=O)CCC2=O)cc1)N1CCN(c2ccccc2)CC1	none
CCOC(=O)c1sc(NC(=O)COC(=O)Cn2cnc3ccccc32)c(C(=O)OCC)c1C	none
COC(=O)CSc1nc2ccc(NC(=O)CSc3nnnn3Cc3ccccc3)cc2s1	PostGolgi ctrl 36
COC(=O)Cn1cc(/C=N/NC(=O)c2ccc(C#N)cc2F)c2ccccc21	PostGolgi ctrl 40.2 (no result: Ecoli tolC)
Cc1cc2nnc(SCC(=O)NCc3ccco3)n2c2ccccc12	none (no result: Ecoli WT expand, PostGolgi yeast, PostGolgi ctrl)
NS(=O)(=O)c1ccc(N2N=C(c3ccccc3)CC2c2ccc(F)cc2)cc1 (stereo unspecified)	PostGolgi ctrl 50 (no result: Ecoli tolC)
CC1(C)C(C=C(Cl)Cl)C1C(=O)N1CCN(c2ccccc2)CC1 (stereo unspecified)	PostGolgi ctrl 70
O=C(C[n+]1cccc(NC(=O)c2ccccc2)c1)c1ccc(NC(=O)c2ccccc2)cc1	Ecoli WT expand 62 (no result: Ecoli tolC)
O=C(Nc1ccccc1-c1ccccc1)c1ccc(NC(=O)c2ccco2)cc1	none (no result: Ecoli tolC)
C=CCn1c(N)c(C(=O)NCC2CCCO2)c2nc3ccccc3nc21 (stereo unspecified)	PostGolgi yeast 33
Cc1cc(C)cc(NC(=O)c2nnn(Cc3cc(C)ccc3C)c2N)c1	PostGolgi ctrl 37
COc1ccc(/C=N/NC(=O)c2ccoc2C)cc1COc1ccc(Cl)cc1	PostGolgi ctrl 49 (no result: Ecoli tolC)
CCC(C)N1CC(C(=O)O)CC1=O (stereo unspecified)	none (no result: Ecoli tolC)
CC(C)CCn1c(=S)[nH]c2ncccc2c1=O	none
CCOC(=O)C1CCN(S(=O)(=O)c2cccc3nonc23)CC1	none
CCC(=O)Nc1ccc(N2CCN(Cc3ccccc3)CC2)cc1	none
CC1CCCCC1NC(=O)c1cncc(Br)c1 (stereo unspecified)	none
CCC(Oc1ccc2c(c1)C(=O)CC(C)(C)O2)C(=O)NCCN1CCCCCC1 (stereo unspecified)	none
Cc1cc(-n2[nH]c(C)c(C)c2=O)nc(-c2ccccc2O)n1	none (no result: Ecoli WT expand, PostGolgi yeast, PostGolgi ctrl)
CC(C)Oc1ccc(C2C(C(=O)c3ccco3)=C(O)C(=O)N2CCCN(C)C)cc1 (stereo unspecified)	none (no result: Ecoli WT expand, PostGolgi yeast, PostGolgi ctrl)
COCCn1nnnc1C(c1cccs1)N1CCN(c2cc(C)ccc2C)CC1 (stereo unspecified)	none
Nc1ccc(Oc2ccc3nc(-c4ccccc4)c(-c4ccccc4)nc3c2)cc1	PostGolgi yeast 102.9, PostGolgi ctrl 56.1 (no result: Ecoli tolC)
N#C/C(=C/c1ccc(Sc2nc3ccccc3[nH]2)o1)c1ccccc1F	PostGolgi yeast 40.7 (no result: Ecoli tolC)
CC(C)N(Cc1nc(-c2ccccc2)no1)C(=O)CN(C)S(=O)(=O)c1ccc(Br)cc1	PostGolgi ctrl 62 (no result: Ecoli tolC)
COCCn1c(C)c(C(=O)O)sc1=S	none
c1cncc(-c2nc(NCC3COc4ccccc4O3)c3ccccc3n2)c1 (stereo unspecified)	PostGolgi ctrl 47 (no result: Ecoli tolC)
O=C(O)C1CC=CCC1C(=O)Nc1ccccc1 (stereo unspecified)	none (no result: Ecoli tolC)
Cc1ccc2c(n1)CC(C)(C)CC2=O	none (no result: Ecoli tolC)
Cn1c(=O)c2c(SCc3cccnc3)nc(CC(C)(C)C)nc2n(C)c1=O	Ecoli tolC 97.4, PostGolgi ctrl 54.0
COc1cc2c(cc1OC)CN(C(=O)CCCOc1ccc(Cl)cc1Cl)CC2	PostGolgi ctrl 38 (no result: Ecoli tolC)
CC(=O)c1coc2ccc(OCCN3CCCCC3)cc12	none
O=C(N/N=C\c1ccccc1)c1sccc1-n1cccc1	none (no result: Ecoli tolC)
O=C1CCc2cc(S(=O)(=O)N3CCCC3C(=O)NC3CCCCCCC3)ccc2N1 (stereo unspecified)	none (no result: Ecoli tolC)
Cc1cccc(NS(=O)(=O)c2cc(C(=O)NCCC3=CCCCC3)ccc2Cl)c1	PostGolgi ctrl 35.0 (no result: Ecoli tolC)
Cc1ccc(Sc2nnc(Cc3ccccc3)c3ccccc23)cc1	PostGolgi ctrl 33.8 (no result: Ecoli tolC)
CC1(C)Cc2ccccc2-c2nc(NCCCO)n(-c3ccccc3)c(=O)c21	none
Cc1ccc(Oc2ccc(S(=O)(=O)N3CCOCC3)cc2C(N)=O)c(-n2nc3ccccc3n2)c1	none
Clc1ccc(Cn2cc(/C=N/n3cnnc3)c3ccccc32)cc1	PostGolgi ctrl 42
Cc1ccc(-c2nnc(-c3ccccc3)c(N3CCOCC3)n2)cc1	none (no result: Ecoli tolC)
